These results are taken from ChEMBL document CHEMBL1123365, “Synthesis and opioid antagonist potencies of naltrexamine bivalent ligands with conformationally restricted spacers” (1986).

The nature of test [1]: Ratio of IC50 of compound in presence of morphine on the electrically stimulated guinea pig ileal longitudinal muscle (GPI) to that of IC50 of control value. The class given is functional. Summed up: (§1)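 Guinea pig ileal longitudinal muscle (GPI) strip. Each ligand at 5 nM was incubated with the tissue for 30 min before a morphine (μ-selective) concentration-response curve was run. The IC50 ratio is the morphine IC50 with antagonist divided by the control IC50 in the same preparation. Relative potency is the ratio relative to the monovalent reference ligand. Mean ± SE of three determinations.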

The species entered for test [2] is Cavia porcellus. The test is described as follows: Compound was tested for its antagonistic activity with morphine on the electrically stimulated guinea pig ileal longitudinal muscle (GPI). It is filed as functional, Muscle tissue. Summed up: as §1
The species entered for test [3] is Cavia porcellus. Nature of the test: Compound was tested for its antagonistic activity with ethylketazocine (EK) activity on the electrically stimulated guinea pig ileal longitudinal muscle (GPI). It is filed as functional, Muscle tissue. Summed up: (§2)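 Guinea pig ileal longitudinal muscle (GPI) strip. Ligand at 5 nM was preincubated with the tissue for 30 min, then an ethylketazocine (κ-selective) concentration-response curve was run. The IC50 ratio is the EK IC50 with antagonist over the control EK IC50 in the same GPI preparation. Relative potency is expressed against the monovalent reference ligand. Mean ± SE, n = 3.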

A short description of test [4]: Ratio of IC50 of compound in presence of ethylketazocine (EK) on the electrically stimulated guinea pig ileal longitudinal muscle (GPI) to that of IC50 of control value. It is filed as functional. Summed up: as §2

Take `O=C(/C=C/C(=O)NCC(=O)NCC(=O)NCC(=O)NCC(=O)NC1CCC2(O)C3Cc4ccc(O)c5c4C2(CCN3CC2CC2)C1O5)NCC(=O)NCC(=O)NCC(=O)NCC(=O)NC1CCC2(O)C3Cc4ccc(O)c5c4C2(CCN3CC2CC2)C1O5` (stereo not given): the values for the Ratio in test [1] and in test [4] were 22.7 and 3.3, respectively. For the same compound, the Relative potency in the test filed under Cavia porcellus [2] stood at 9.9; in the test listed under Cavia porcellus [3] it was 2.2.

Consider `O=C(/C=C/C(=O)NCC(=O)NCC(=O)NC1CCC2(O)C3Cc4ccc(O)c5c4C2(CCN3CC2CC2)C1O5)NCC(=O)NCC(=O)NC1CCC2(O)C3Cc4ccc(O)c5c4C2(CCN3CC2CC2)C1O5` (stereo not given), for which the Ratio is 100 in test [1] and 19.6 in test [4]. The Relative potency in the test listed under Cavia porcellus [2] was found to be 43; in the test listed under Cavia porcellus [3], 13.1.

With `O=C(/C=C/C(=O)NCC(=O)NC1CCC2(O)C3Cc4ccc(O)c5c4C2(CCN3CC2CC2)C1O5)NCC(=O)NC1CCC2(O)C3Cc4ccc(O)c5c4C2(CCN3CC2CC2)C1O5` (stereo not given), the Ratio in test [1] amounted to 8.2; in test [4] it was 6.6. The compound also returned a Relative potency in the test filed under Cavia porcellus [2] of 3.6.

`O=C(/C=C/C(=O)NC1CCC2(O)C3Cc4ccc(O)c5c4C2(CCN3CC2CC2)C1O5)NC1CCC2(O)C3Cc4ccc(O)c5c4C2(CCN3CC2CC2)C1O5` (stereo not given): the values for the Ratio in test [1] and in test [4] were 4.8 and 3.4, respectively. Further, the Relative potency in the test listed under Cavia porcellus [2] is listed as 2.1; in the test listed under Cavia porcellus [3], 2.3.
